Results as given in ChEMBL document CHEMBL2311385, “Enhancing macrocyclic diterpenes as multidrug-resistance reversers: structure-activity studies on jolkinol D derivatives” (J Med Chem, 2013).

Tests used:
[1] = tested on: P-glycoprotein 1 / MDR1 (Homo sapiens); experiment: Selectivity index, ratio of IC50 for chemosensitive mouse L5178Y cells to IC50 for chemoresistant mouse L5178Y cells expressing human MDR1 gene
L5178Y [2] = experiment: Cytotoxicity against chemoresistant mouse L5178Y cells expressing human MDR1 gene after 72 hrs by MTT assay; format: ADME, cell-based
Summary of the method: (§1)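 L5178Y parental and human MDR1-transfected mouse T-cell lymphoma cells grown in McCoy's 5A with 10% heat-inactivated horse serum at 37 °C, 5% CO2. Cells seeded at 1 × 10^5/mL and given 2-fold serial dilutions in duplicate wells for 72 h. MTT added for 4 h, then SDS overnight, OD 550 nm (ref 630). IC50 from curve fitting over three independent experiments. Selectivity index = IC50(PAR)/IC50(MDR).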

[3] = target: T1, ATP-dependent translocase ABCB1 (Homo sapiens, UniProt P08183); experiment: Inhibition of human Pgp-mediated rhodamine 123 efflux expressed in mouse L5178Y cells assessed as fluorescence activity ratio at 2 uM after 10 mins by flow cytometric analysis; format: cell-based
T1 sequence (P08183 whole entry): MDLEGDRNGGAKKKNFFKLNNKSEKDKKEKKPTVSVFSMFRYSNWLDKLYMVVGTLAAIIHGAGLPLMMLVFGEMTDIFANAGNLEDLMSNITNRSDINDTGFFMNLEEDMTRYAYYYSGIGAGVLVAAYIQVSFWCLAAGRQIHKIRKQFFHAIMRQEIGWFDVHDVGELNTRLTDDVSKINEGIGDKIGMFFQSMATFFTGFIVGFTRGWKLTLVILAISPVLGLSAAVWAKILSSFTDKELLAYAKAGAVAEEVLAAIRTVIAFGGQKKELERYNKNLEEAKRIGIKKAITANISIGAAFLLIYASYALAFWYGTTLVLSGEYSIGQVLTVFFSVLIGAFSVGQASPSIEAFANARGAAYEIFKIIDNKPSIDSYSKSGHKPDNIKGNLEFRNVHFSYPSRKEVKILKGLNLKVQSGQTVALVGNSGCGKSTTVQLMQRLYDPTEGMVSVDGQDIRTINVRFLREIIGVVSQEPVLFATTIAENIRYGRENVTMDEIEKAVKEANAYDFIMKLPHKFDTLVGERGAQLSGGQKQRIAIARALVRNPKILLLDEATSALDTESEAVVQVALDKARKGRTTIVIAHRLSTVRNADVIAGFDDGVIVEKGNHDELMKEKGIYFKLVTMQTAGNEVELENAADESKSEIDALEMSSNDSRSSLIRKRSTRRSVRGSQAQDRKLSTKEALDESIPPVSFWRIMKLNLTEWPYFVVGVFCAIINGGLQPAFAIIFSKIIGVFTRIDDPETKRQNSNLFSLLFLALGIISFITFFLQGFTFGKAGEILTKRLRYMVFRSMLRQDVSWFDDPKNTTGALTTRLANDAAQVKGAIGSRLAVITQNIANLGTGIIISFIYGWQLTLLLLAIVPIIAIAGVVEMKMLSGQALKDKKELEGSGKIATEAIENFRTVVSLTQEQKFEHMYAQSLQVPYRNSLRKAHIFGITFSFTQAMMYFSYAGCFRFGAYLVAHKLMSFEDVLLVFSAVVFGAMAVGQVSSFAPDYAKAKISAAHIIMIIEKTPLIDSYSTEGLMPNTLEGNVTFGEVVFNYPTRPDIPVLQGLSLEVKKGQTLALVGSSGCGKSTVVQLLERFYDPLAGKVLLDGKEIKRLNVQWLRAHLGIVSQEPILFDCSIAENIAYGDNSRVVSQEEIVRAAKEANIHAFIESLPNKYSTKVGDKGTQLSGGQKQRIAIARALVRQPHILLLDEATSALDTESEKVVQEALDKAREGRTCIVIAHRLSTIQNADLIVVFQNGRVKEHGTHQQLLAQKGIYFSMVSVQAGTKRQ
Summary of the method: (§2)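 PAR and MDR L5178Y cells at 2 × 10^6 cells/mL in serum-free McCoy's 5A, compound at 2 or 20 μM. Verapamil 22 μM as positive control, DMSO 2% as solvent control. After 10 min at room temperature, rhodamine-123 added (5.2 μM final) for 20 min at 37 °C. Cells washed twice, resuspended in PBS, and mean FL-1 of 20 000 cells read by flow cytometry. FAR = (MDR treated/untreated)/(PAR treated/untreated).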

[4] = target: T1, ATP-dependent translocase ABCB1; experiment: Inhibition of human Pgp expressed in mouse L5178Y cells assessed as potentiation of doxorubicin-induced cytotoxicity after 48 hrs by MTT assay; format: cell-based
Summary of the method: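 Checkerboard combination with doxorubicin (14.7–0.1 μM) across one axis and 2-fold dilutions of modifier on the other, at a fixed drug ratio. MDR L5178Y cells seeded at 2 × 10^5 cells/mL and incubated 48 h, growth read by MTT. Combination index from the Chou–Talalay median-effect equation at 50% inhibition, using the best combination ratio. CI <1 synergy, =1 additivity, >1 antagonism.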

L5178Y [5] = experiment: Cytotoxicity against chemosensitive mouse L5178Y cells after 72 hrs by MTT assay; format: cell-based
Summary of the method: as §1

[6] = target: T1, ATP-dependent translocase ABCB1; experiment: Inhibition of human Pgp-mediated rhodamine 123 efflux expressed in mouse L5178Y cells assessed as fluorescence activity ratio at 20 uM after 10 mins by flow cytometric analysis; format: cell-based
Summary of the method: as §2

L5178Y [7] = experiment: Toxicity against chemoresistant mouse L5178Y cells expressing human MDR1 gene at >40 uM after 10 mins by flow cytometric analysis; format: cell-based
Summary of the method: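 Toxicity during the rhodamine-123 accumulation assay, tested at 2, 20, 40 and 80 μM, was judged from shifts in flow-cytometric forward scatter and side scatter.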

[8] = target: T1, ATP-dependent translocase ABCB1; experiment: Inhibition of human Pgp-mediated rhodamine 123 efflux expressed in mouse L5178Y cells assessed as reversal of chemoresistance after 10 mins by flow cytometric analysis; format: cell-based
Summary of the method: (§3)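 MDR L5178Y cells preincubated 10 min with compound, then loaded with rhodamine-123 (5.2 μM final) for 20 min at 37 °C and read by flow cytometry. The percentage of cells reverted to a chemosensitive phenotype was obtained by Overton cumulative histogram subtraction, channel by channel.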

P-gp (ABCB1) = P-gp (ABCB1) (Homo sapiens, UniProt P08183); experiment: Inhibition of human Pgp expressed in mouse L5178Y cells assessed as reversal of chemoresistance at 20 uM after 10 mins by flow cytometric analysis; format: cell-based
Chain of P-gp (ABCB1) (P08183 whole entry): as above
Summary of the method: as §3

| Structure (SMILES) | selectivity ratio [1] | IC50 (L5178Y [2]) | Ratio [3] | CI [4] | IC50 (L5178Y [5]) | Ratio [6] | Activity (L5178Y [7]) | inhibition (INH) [8] | inhibition at 10 min, 20 µM (P-gp (ABCB1)) |
| --- | --- | --- | --- | --- | --- | --- | --- | --- | --- |
| CC(=O)O[C@H]1[C@@H](C)C[C@]2(OC(C)=O)C(=O)/C(C)=C/[C@@H]3[C@H](CC/C(C)=C/[C@@H]12)C3(C)C [JOLKINOATE A] | 0.6 | 60.4 µM | 1.16 | 0.18 | 38.2 µM | 33.76 |  |  |  |
| CCC(=O)O[C@H]1[C@@H](C)C[C@]2(OC(C)=O)C(=O)/C(C)=C/[C@@H]3[C@H](CC/C(C)=C/[C@@H]12)C3(C)C [JOLKINOATE B] | 0.8 | 22.2 µM | 2.95 | 0.34 | 18.3 µM | 30.64 | Toxic |  |  |
| CCCC(=O)O[C@H]1[C@@H](C)C[C@]2(OC(C)=O)C(=O)/C(C)=C/[C@@H]3[C@H](CC/C(C)=C/[C@@H]12)C3(C)C [JOLKINOATE C] | 0.9 | 26.8 µM | 5.15 | 0.39 | 24 µM | 107.89 | Toxic |  |  |
| CCCCCCCCCCCC(=O)O[C@H]1[C@@H](C)C[C@]2(OC(C)=O)C(=O)/C(C)=C/[C@@H]3[C@H](CC/C(C)=C/[C@@H]12)C3(C)C [JOLKINOATE D] | 0.6 | 60.3 µM | 1.74 | 2.02 | 38.7 µM | 25.69 |  |  |  |
| CCCC(C)C(=O)O[C@H]1[C@@H](C)C[C@]2(OC(C)=O)C(=O)/C(C)=C/[C@@H]3[C@H](CC/C(C)=C/[C@@H]12)C3(C)C (stereo not given in full) [JOLKINOATE E] | 0.9 | 18.8 µM | 7.14 | 0.23 | 17.2 µM | 12.13 | Toxic |  |  |
| CCC(CC)C(=O)O[C@H]1[C@@H](C)C[C@]2(OC(C)=O)C(=O)/C(C)=C/[C@@H]3[C@H](CC/C(C)=C/[C@@H]12)C3(C)C [JOLKINOATE F] | 1 | 14.7 µM | 4.99 | 0.25 | 14.3 µM | 77.25 | Toxic |  |  |
| CCCCC(CC)C(=O)O[C@H]1[C@@H](C)C[C@]2(OC(C)=O)C(=O)/C(C)=C/[C@@H]3[C@H](CC/C(C)=C/[C@@H]12)C3(C)C (stereo not given in full) [JOLKINOATE G] | 0.4 | 48.9 µM | 10.55 | 0.31 | 20.6 µM | 52.66 | Toxic |  |  |
| CC(=O)O[C@]12C[C@H](C)[C@H](OC(=O)c3ccccc3)[C@@H]1/C=C(\C)CC[C@H]1[C@@H](/C=C(\C)C2=O)C1(C)C [JOLKINOATE I] | 1 | 33.1 µM | 24.15 | 0.35 | 34.7 µM | 84.22 |  | Dose-dependent effect | 70.2% |
| CC(=O)O[C@]12C[C@H](C)[C@H](OC(=O)c3ccc(C)cc3)[C@@H]1/C=C(\C)CC[C@H]1[C@@H](/C=C(\C)C2=O)C1(C)C [JOLKINOATE J] | 0.9 | 45.1 µM | 21.11 | 0.26 | 41.2 µM | 56.88 |  | Dose-dependent effect |  |
| COc1ccc(C(=O)O[C@H]2[C@@H](C)C[C@]3(OC(C)=O)C(=O)/C(C)=C/[C@@H]4[C@H](CC/C(C)=C/[C@@H]23)C4(C)C)cc1 [JOLKINOATE K] | 0.7 | 32.7 µM | 28.09 | 0.3 | 21.7 µM | 109.17 |  | Dose-dependent effect | 95% |
| CC(=O)O[C@]12C[C@H](C)[C@H](OC(=O)c3cccc(C(F)(F)F)c3)[C@@H]1/C=C(\C)CC[C@H]1[C@@H](/C=C(\C)C2=O)C1(C)C [JOLKINOATE L] | 0.8 | 52.6 µM | 9.32 | 0.27 | 44 µM | 28.66 |  |  |  |
| CC(=O)O[C@]12C[C@H](C)[C@H](OS(=O)(=O)c3ccccc3)[C@@H]1/C=C(\C)CC[C@H]1[C@@H](/C=C(\C)C2=O)C1(C)C [JOLKINOATE M] | 0.8 | 15 µM | 16.06 | 0.21 | 12.1 µM | 52.77 |  | Dose-dependent effect |  |
| C/C1=C\[C@H]2[C@@H](O)[C@@H](C)C[C@]2(O)C(=O)/C(C)=C/[C@@H]2[C@H](CC1)C2(C)C [JOLKINODIOL] | 0.7 | 48.9 µM | 0.84 | 0.65 | 36.4 µM | 3.38 |  |  |  |
| CC(=O)O[C@]12C[C@H](C)[C@H](O)[C@@H]1/C=C(\C)CC[C@H]1[C@@H](/C=C(\C)C2=O)C1(C)C [JOLKINOL D] | 0.9 | 99.7 µM | 0.79 | 0.26 | 89.9 µM | 0.92 |  |  |  |
